# Source: paper PMC3428429 (Biochimica et biophysica acta, 2012)
# Tests used:
# [1] = Two step assay, step two: dithionite quenching of NBD lipids; details: 1 μM peptide, at least 8 h
# [2] = Two step assay, step one: terbium/DPA leakage from vesicles
# [3] = Serial dilution leakage assay; details: independent of total P:L (0.05 to 0.001)
# Method in brief: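 Terbium-loaded LUVs (100 nm extruded; 50 mM TbCl₃, 100 mM sodium citrate, 10 mM TES pH 7.2 inside), external Tb removed by gel filtration. Outside buffer is 300 mM NaCl, 10 mM TES pH 7.2 with 50 μM DPA. Test compound runs 0.078–1.25 μM at six fixed total P:L ratios in 96-well plates. Triton X-100 wells with matched lipid give 100% leakage. Repeated with BSA to block well adsorption.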
# [4] = Incremental leakage assay
Substance,access to the vesicle interior at equilibrium ([1]; P:L = 0.005 (1:200)),"access to NBD lipids at equilibrium ([1]; P:L=0.02 (1:50), only in PG-containing vesicles)","terbium leakage ([2]; P:L=0.02 (1:50), only in PG-containing vesicles, 1 μM peptide, at least 8 h)",peptide concentration at which all leakage curves reach 100% leakage [3] [nM],"lowest P:L ratio with measurable pore-forming activity ([2]; 1:10000 or 10 peptides per vesicle, supplemental Figure S1)","leakage in multiple lipid additions, PEG-lipid vesicles ([4]; vesicles containing 5 mol % PEG2000-headgroup conjugated lipids, supplemental Figure S5A)","lipid exchange between vesicles along with peptide ([4]; vesicles doped with fluorescent lipids, supplemental Figure S5B)"
ALWKTMLKKLGTMALHAGKAALGAAADTISQGTQ [dermaseptin S1],no access to the vesicle interior at equilibrium,high access to NBD lipids,high leakage,–,–,–,–
Ac-UPUAUAQUVUGLUPVUUQQF-OH [alamethicin],–,–,–,≤ 500,≤ 0.0001,near complete leakage in multiple lipid additions,no lipid exchange between vesicles
